These results are taken from ChEMBL document CHEMBL3351428, “Uralsaponins M-Y, antiviral triterpenoid saponins from the roots of Glycyrrhiza uralensis” (J Nat Prod, 2014).

Structures are written as SMILES. pIC50: −log10 of the molar value.

In one data set the test system is MDCK. As to the kind of experiment: Cytotoxicity against MDCK cells assessed as reduction in cell viability at 100 uM after 36 hrs by CellTiter-Glo luminescent assay. As to conditions: dog. The data set is classed as cell-based, Canis lupus familiaris. Put shortly: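 Uninfected MDCK cells, grown in DMEM with 10% FBS, 100 U/mL penicillin and 100 μg/mL streptomycin, were incubated with compound for 36 h. Cytopathic effect was scored by microscopy and confirmed by CellTiter-Glo luminescent viability read-out.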

The nature of data set [1]: Antiviral activity against Influenza A virus A/WSN/33 (H1N1) infected in MDCK cells assessed as inhibition of virus-induced cell death at 100 uM after 36 hrs by CellTiter-Glo luminescent cell viability assay. The data set is classed as functional, Influenza A virus (A/WSN/1933(H1N1)). Put shortly:
(§1)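 MDCK cells in DMEM/10% FBS with penicillin-streptomycin, seeded 1 × 10^5/well 24 h before infection (37 °C, 5% CO2). Virus was grown in MDCK with 2 μg/mL TPCK-trypsin. Compound premixed with virus 15 min at room temperature, then added after medium removal. Read at 36 h postinfection by microscopy, confirmed by CellTiter-Glo. Inhibition % computed from luminescence relative to DMSO with/without virus. IC50 measured for significant inhibitors.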

Data set [2] is described as follows: Antiviral activity against Influenza A virus A/WSN/33 (H1N1) infected in MDCK cells assessed as inhibition of virus-induced cell death after 36 hrs by CellTiter-Glo luminescent cell viability assay. Type of data set: functional, cell-based, Influenza A virus (A/WSN/1933(H1N1)). Put shortly:
as §1

In data set [3] the test system is Human immunodeficiency virus 1. Nature of the data set: Antiviral activity against VSV-G protein pseudotyped HIV1 infected in 293T cells assessed as inhibition of viral replication after 48 hrs by luciferase reporter assay. Type of data set: functional, organism-based. As to conditions: Human immunodeficiency virus 1, HEK-293T. Put shortly:
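Pseudovirus was made by cotransfecting 293T cells with pNL-Luc-E and pHIT/G and harvesting filtered supernatant after 48 h. Capsid level was quantified by p24 ELISA. SupT1 cells were infected at MOI 1 with or without compound (efavirenz as positive control) at […] for 48 h. Luciferase read-out gave inhibition rate. Compounds above 50% at 100 μM were taken to IC50.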

Data set [4] relates to Human immunodeficiency virus 1. As to the kind of experiment: Antiviral activity against VSV-G protein pseudotyped HIV1 infected in 293T cells assessed as inhibition of viral replication at 100 uM after 48 hrs by luciferase reporter assay. The data set is classed as functional. As to conditions: Human immunodeficiency virus 1, HEK-293T.

In the case of `C[C@@H]1O[C@@H](O[C@H]2[C@H](O[C@H]3[C@H](O[C@H]4CC[C@]5(C)[C@H]6C(=O)C=C7[C@@H]8C[C@@](C)(C(=O)O)[C@H](O)C[C@]8(C)CC[C@@]7(C)[C@]6(C)CC[C@H]5C4(C)C)O[C@H](C(=O)O)[C@@H](O)[C@@H]3O)O[C@H](CO)[C@@H](O)[C@@H]2O)[C@H](O)[C@H](O)[C@H]1O`, in the data set on MDCK, the Activity entry is given as “Non-toxic”. Moreover, in data set [1], the inhibition at 100 µM turned out to be 47.5%. Further, in data set [2], the pIC50 is 4.37.
As to `C[C@@H]1O[C@@H](O[C@@H]2CC(C)(C)C[C@H]3C4=CC(=O)[C@@H]5[C@@]6(C)CC[C@H](O[C@@H]7O[C@H](C(=O)O)[C@@H](O)[C@H](O)[C@H]7O[C@@H]7O[C@H](C(=O)O)[C@@H](O)[C@H](O)[C@H]7O)C(C)(C)[C@@H]6CC[C@@]5(C)[C@]4(C)CC[C@@]23C)[C@H](O)[C@H](O)[C@H]1O`, in the data set on MDCK, the Activity entry is “Non-toxic”. Moreover, the inhibition at 100 µM in data set [1] was 47.5%. In data set [2], the pIC50 was 4.40.
As to `CC(=O)O[C@@H]1C[C@](C)(C(=O)O)C[C@H]2C3=CC(=O)[C@@H]4[C@@]5(C)CC[C@H](O[C@H]6O[C@H](C(=O)O)[C@@H](O)[C@H](O)[C@H]6O[C@@H]6O[C@H](C(=O)O)[C@@H](O)[C@H](O)[C@H]6O)C(C)(C)[C@@H]5CC[C@@]4(C)[C@]3(C)CC[C@@]12C`, the Activity result with MDCK is recorded as “Non-toxic”. For the same compound, the pIC50 in data set [3] was 4.53; in data set [2], 4.31. In data set [1], the inhibition at 100 µM came out at 47.5%.
`CC1(C)[C@@H](O[C@@H]2O[C@H](C(=O)O)[C@@H](O)[C@H](O)[C@H]2O[C@@H]2O[C@H](C(=O)O)[C@@H](O)[C@H](O)[C@H]2O)CC[C@]2(C)[C@H]3C(=O)C=C4[C@@H]5C[C@]6(C)C[C@@H](OC6=O)[C@]5(C)CC[C@@]4(C)[C@]3(C)CC[C@@H]12`: in data set [4], the inhibition at 100 µM is above 50%. In data set [3], the pIC50 is 4.06.
For `CC1(C)[C@@H](O[C@@H]2O[C@H](C(=O)O)[C@@H](O)[C@H](O)[C@H]2O[C@@H]2O[C@H](C(=O)O)[C@@H](O)[C@H](O)[C@H]2O)CC[C@]2(C)[C@H]3CC=C4[C@@H]5C[C@@](C)(C(=O)O)CC[C@]5(C)CC[C@@]4(C)[C@]3(C)CC[C@@H]12` the same measures were above 50% and 4.08.
Take `CC1(C)[C@@H](O[C@H]2O[C@H](C(=O)O)[C@@H](O)[C@H](O)[C@H]2O[C@@H]2OC[C@H](O)[C@H](O)[C@H]2O)CC[C@]2(C)[C@H]3C(=O)C=C4[C@@H]5C[C@@](C)(C(=O)O)CC[C@]5(C)CC[C@@]4(C)[C@]3(C)CC[C@@H]12`: the inhibition at 100 µM in data set [4] was above 50%. The negative-log IC50 (pIC50) in data set [3] is 4.07.
For the compound `CC(=O)O[C@@H]1C[C@](C)(C=O)C[C@H]2C3=CC(=O)[C@@H]4[C@@]5(C)CC[C@H](O)C(C)(C)[C@@H]5CC[C@@]4(C)[C@]3(C)CC[C@@]12C`, the inhibition at 100 µM in data set [4] was above 50%. Moreover, in data set [3], the pIC50 is 4.16.
Turning to `CC1(C)[C@@H](O[C@@H]2O[C@H](CO)[C@@H](O)[C@H](O)[C@H]2O)CC[C@]2(C)[C@H]3C(=O)C=C4[C@@H]5C[C@@](C)(C(=O)O)CC[C@]5(C)CC[C@@]4(C)[C@]3(C)CC[C@@H]12`, in data set [4], the inhibition at 100 µM is above 50%. Moreover, the pIC50 in data set [3] is 4.38.
In the case of `CC1(C)[C@@H](O)CC[C@]2(C)[C@H]3C(=O)C=C4[C@@H]5C[C@@](C)(C(=O)O)CC[C@]5(C)CC[C@@]4(C)[C@]3(C)CC[C@@H]12` [ENOXOLONE], the pIC50 in data set [3] was 4.54.
On to `CCOC(=O)C1=C[C@@H](OC(CC)CC)[C@H](NC(C)=O)[C@@H](N)C1` [OSELTAMIVIR PHOSPHATE], for which, in data set [1], the inhibition at 100 µM was 78%. In data set [2], the pIC50 is 4.34.
